From ChEMBL document CHEMBL1157326, “Nortriterpenoids from Schisandra lancifolia” (J Nat Prod, 2006)
Converted amounts (≈) assume the structure as drawn.

Legend:
[1] = Cytotoxicity against human C8166 cells by MTT method; type: cell-based
How it was run: (§1)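 C8166 cells were used for both assays, with AZT as the positive control. Protection from HIV-1 cytopathic effect gave the EC50, and MTT viability on the same cells, run in parallel, gave the CC50.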

[2] = Selectivity index, CC50 for human C8166 cells to EC50 for HIV1 3B; type: toxicity, cell-based; details: read-out: Ratio CC50/EC50
How it was run: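 The ratio is built from a CC50 (MTT viability of C8166 cells) and an EC50 (inhibition of HIV-1 cytopathic effect in C8166 cells), both determined in parallel.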

[3] = tested on: Human immunodeficiency virus 1; experiment: Antiviral activity against HIV1 3B in human C8166 cells assessed as inhibition of virus-induced cytopathic effect; type: functional, organism-based; details: Human immunodeficiency virus 1, 3B; how it was run: as §1

Row | EC50 [3] [µg/mL] | Structure (SMILES) | CC50 [1] [µg/mL] | selectivity ratio [2]
1 | 100 (≈ 178 µM) | C[C@@H]1C(=O)[C@@]2(C)CC[C@]34C[C@]56OC(=O)C[C@H]5OC(C)(C)[C@@H]6C[C@H](O)[C@H]3C(=O)[C@@]3(O[C@H]5[C@H](OC(=O)[C@]5(C)O)[C@@H]1[C@H]32)O4 [LANCIFODILACTONE L] | > 200 | > 2
2 | 96.4 (≈ 177 µM) | CC1=C[C@@H]([C@H]2[C@H](C)C(=O)[C@@]3(C)CC[C@]45C[C@]67OC(=O)C[C@H]6OC(C)(C)[C@@H]7C[C@H](O)[C@H]4C(=O)[C@@](O)(O5)[C@@H]23)OC1=O [LANCIFODILACTONE I] | > 200 | > 2.08
3 | 77.6 (≈ 143 µM) | C[C@@H]1C(=O)[C@@]2(C)CC[C@]34C[C@]56OC(=O)C[C@H]5OC(C)(C)[C@@H]6CC=C3C(=O)[C@@]3(O[C@H]5[C@H](OC(=O)[C@]5(C)O)[C@@H]1[C@H]32)O4 [LANCIFODILACTONE N] | 186 (≈ 343 µM) | 2.4

Second part, the molecule before the results:

Row | Structure (SMILES) | EC50 [3] [µg/mL] | CC50 [1] [µg/mL] | selectivity ratio [2]
4 | Cc1cn([C@H]2C[C@H](N=[N+]=[N-])[C@@H](CO)O2)c(=O)[nH]c1=O [ZIDOVUDINE] | 0.0033 (≈ 0.0123 µM) | > 200 | > 60600
5 | CC1=C[C@@H]([C@H]2[C@H](C)C(=O)[C@@]3(C)CC[C@]45C[C@]67OC(=O)C[C@H]6OC(C)(C)[C@@H]7CC=C4C(=O)[C@@](O)(O5)[C@@H]23)OC1=O [LANCIFODILACTONE K] | 78.5 (≈ 149 µM) | > 200 | > 2.55
6 | CC1=C2[C@H]3OC(=O)[C@@H](C)[C@H]3O[C@]34O[C@@]5(CC[C@](C)(C1=O)[C@H]23)C[C@]12OC(=O)C[C@H]1OC(C)(C)[C@@H]2C[C@H](O)[C@H]5C4=O [LANCIFODILACTONE M] | 76.6 (≈ 141 µM) | > 200 | > 2.61
7 | CC(=O)O[C@H]1C[C@H]2C(C)(C)O[C@@H]3CC(=O)O[C@@]32C[C@]23CC[C@]4(C)C(=O)[C@@H](C)[C@H]([C@@H]5C=C(C)C(=O)O5)[C@@H]4[C@](O)(O2)C(=O)[C@H]13 [LANCIFODILACTONE J] | 88.3 (≈ 151 µM) | > 200 | > 2.26
